This passage reports Activity and IC50 results from ChEMBL document CHEMBL1151972, “Cytotoxic asterosaponins capable of promoting polymerization of tubulin from the starfish Culcita novaeguineae” (J Nat Prod, 2009).

Assay [1] deals with T1, Tubulin (Sus scrofa) (UniProt P02554+P02550). Briefly: Induction of pig brain tubulin polymerization assessed as end point promote coefficient at 11.7 uM by first high-throughput screening end-point assay. In outline: (§1)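 Tubulin prepared from pig brain; first high-throughput screening step. Polymerization followed by turbidity, end-point reading of the absorbance change at 350 nm, expressed as Pe (percent end-point promote coefficient). Samples above 20% Pe counted as active. Three independent experiments, eight replicate wells each.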
T1 sequence (P02550 whole entry, looked up): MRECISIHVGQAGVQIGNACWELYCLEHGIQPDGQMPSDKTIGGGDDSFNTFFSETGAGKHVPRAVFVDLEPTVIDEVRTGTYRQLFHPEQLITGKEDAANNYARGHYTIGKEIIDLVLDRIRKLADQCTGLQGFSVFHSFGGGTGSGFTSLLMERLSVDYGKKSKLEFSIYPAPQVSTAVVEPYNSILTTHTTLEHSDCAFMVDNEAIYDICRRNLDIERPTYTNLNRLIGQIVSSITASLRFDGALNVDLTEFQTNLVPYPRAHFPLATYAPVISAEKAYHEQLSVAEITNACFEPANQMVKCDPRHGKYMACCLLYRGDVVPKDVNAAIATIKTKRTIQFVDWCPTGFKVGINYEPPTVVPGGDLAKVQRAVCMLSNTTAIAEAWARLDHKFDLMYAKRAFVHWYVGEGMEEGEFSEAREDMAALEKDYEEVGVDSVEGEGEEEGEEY
T1 sequence (P02554 whole entry, looked up): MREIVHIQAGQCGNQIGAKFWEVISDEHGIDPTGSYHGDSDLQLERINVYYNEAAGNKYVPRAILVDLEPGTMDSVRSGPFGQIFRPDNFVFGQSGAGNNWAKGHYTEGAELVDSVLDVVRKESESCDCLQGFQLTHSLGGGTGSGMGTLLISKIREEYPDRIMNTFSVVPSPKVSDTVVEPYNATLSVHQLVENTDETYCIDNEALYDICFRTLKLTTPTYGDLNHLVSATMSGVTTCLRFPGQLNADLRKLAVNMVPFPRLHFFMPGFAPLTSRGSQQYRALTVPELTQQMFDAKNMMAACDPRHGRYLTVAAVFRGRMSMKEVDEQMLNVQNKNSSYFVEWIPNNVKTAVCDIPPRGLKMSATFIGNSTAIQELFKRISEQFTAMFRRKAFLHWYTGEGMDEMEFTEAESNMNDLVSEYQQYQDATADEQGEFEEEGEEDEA

Assay [2] has as its target T1, Tubulin (Sus scrofa). Briefly: Induction of pig brain tubulin polymerization assessed as kinetic promote coefficient at 11.7 uM by first high-throughput screening end-point assay.
For the next assay, the system named is Bel-7402. As to the kind of experiment: Cytotoxicity against human Bel7402 cells after 72 hrs by SRB assay. Type of assay: functional, cell-based. The note with it: Bel-7402, 72 h. In a few lines:
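Human hepatoma BEL7402 cells; sulforhodamine B protein-staining assay after 72 h exposure. Dose-response curves plotted. IC50 = concentration giving 50% reduction in absorbance relative to control cells. Three independent experiments, each concentration in three replicate wells.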

Another assay deals with K562. As to the kind of experiment: Cytotoxicity against human K562 cells after 72 hrs by MTT assay. It is filed as functional, cell-based. The note with it: K562, 72 h. In a few lines:
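Human leukemia K-562 cells; MTT colorimetric viability assay after 72 h exposure. IC50 read from dose-response curves as the concentration giving 50% lower absorbance than control cells. Mean of three independent experiments, triplicate wells per concentration.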

The target in assay [3] is T1, Tubulin (Sus scrofa). Briefly: Induction of pig brain tubulin polymerization assessed as kinetic promote coefficient at 9.3 uM by first high-throughput screening end-point assay.
In assay [4] the target is T1, Tubulin (Sus scrofa). Briefly: Induction of pig brain tubulin polymerization assessed as end point promote coefficient at 9.3 uM by first high-throughput screening end-point assay. In a few lines: as §1
The target of assay [5] is T1, Tubulin (Sus scrofa). As to the kind of experiment: Induction of pig brain tubulin polymerization assessed as end point promote coefficient at 8.9 uM by first high-throughput screening end-point assay. In a few lines: as §1
The target of assay [6] is T1, Tubulin (Sus scrofa). As to the kind of experiment: Induction of pig brain tubulin polymerization assessed as kinetic promote coefficient at 8.9 uM by first high-throughput screening end-point assay.

For the compound `CC(=O)O[C@H]1C(=O)[C@@]2(C)[C@H]([C@H](OC(=O)c3ccccc3)[C@]3(O)C[C@H](OC(=O)[C@H](O)[C@@H](NC(=O)c4ccccc4)c4ccccc4)C(C)=C1C3(C)C)[C@]1(OC(C)=O)CO[C@@H]1C[C@@H]2O`, the Activity on Tubulin (Sus scrofa) [1] turned out to be 32%; at Tubulin (Sus scrofa) [2], 100%.

Take `CC[C@@]1(O)C(=O)OCc2c1cc1n(c2=O)Cc2cc3cc(O)ccc3nc2-1` [HYDROXYCAMPTOTHECIN]: the IC50 with Bel-7402 turned out to be 400 nM; in the assay on K562 it was 180 nM.

Take `CO[C@@H]1[C@@H](O)[C@H](O[C@H]2[C@H](O[C@@H]3[C@@H](O)[C@H](O[C@H]4C[C@@H]5C(=CC[C@]6(C)[C@@H]([C@H](C)CC[C@H](OS(=O)(=O)O)C(C)C)CC[C@@H]56)[C@@]5(C)CC[C@H](OS(=O)(=O)O)C[C@H]45)O[C@H](CO)[C@H]3O)OC[C@@H](O)[C@@H]2O)O[C@H](C)[C@H]1O` [NOVAEGUINOSIDE C]: the Activity was 149% on Tubulin (Sus scrofa) [3] and 42% on Tubulin (Sus scrofa) [4]. The IC50 is 700 nM in the assay with Bel-7402 and 1300 nM in the assay with K562.

Regarding `CO[C@@H]1[C@@H](O)[C@H](O[C@H]2[C@H](O[C@@H]3[C@@H](O)[C@H](O[C@H]4C[C@@H]5C(=CC[C@]6(C)[C@@H]([C@H](C)/C=C/[C@@H](C)[C@@H](C)C(=O)NCCS(=O)(=O)O)CC[C@@H]56)[C@@]5(C)CC[C@H](OS(=O)(=O)O)C[C@H]45)O[C@H](CO)[C@H]3O)OC[C@@H](O)[C@@H]2O)O[C@H](C)[C@H]1O` [NOVAEGUINOSIDE D], the Activity at Tubulin (Sus scrofa) [5] was determined as 23%; on Tubulin (Sus scrofa) [6], 85%. In addition, the results for the IC50 in the assay on Bel-7402 and with K562 were 4100 nM and 4600 nM, respectively.
